TbMetRS inhib: blocks T. brucei methionyl-tRNA synthetase activity; purified T. brucei MetRS, ATP depletion, Kinase-Glo luminescence; inhibition, % at 11.9 µM; actives 0.4% (n = 360,000);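 active = inhibition above a per-plate cutoff of the control wells' mean inhibition plus 3 SD, cut at about 5.5% in these data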;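 note: 0% = DMSO wells median and 100% = median of wells with control inhibitor compound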
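Assay system: T. brucei methionyl-tRNA synthetase, purified | Medium: HEPES buffer with MgCl2, KCl, DTT, spermine, BSA, pyrophosphatase | Compound: 11.9 µM single point | Incubation: 15 min enzyme-compound preincubation, 2 h reaction, 10 min detection, 25 °C | Measured by: Kinase-Glo luciferase luminescence reporting remaining unconsumed ATP | Measure: % inhibition normalized to control-well medians | Replication: Singlicate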
WT yeast gro inh: growth inhibition of WT yeast, mitochondrial fusion screen; mitochondrial fusion phenotypic screen, WT strain; inhibition, % at 10 µM; actives 2.1% (n = 190,000); in the data active = inhibition above about 58%; tested in S. cerevisiae
EBV gp42 inh: EBV gp42 inhibition | Q1HVG2 | Fluorescence polarization binding assay, mP read-out | inhibition, % (tested at 21.74 µM) | actives 0.42% (n = 220,000) | AID 1085; in the data active = inhibition above about 50%
Target sequence (Q1HVG2 whole entry, looked up): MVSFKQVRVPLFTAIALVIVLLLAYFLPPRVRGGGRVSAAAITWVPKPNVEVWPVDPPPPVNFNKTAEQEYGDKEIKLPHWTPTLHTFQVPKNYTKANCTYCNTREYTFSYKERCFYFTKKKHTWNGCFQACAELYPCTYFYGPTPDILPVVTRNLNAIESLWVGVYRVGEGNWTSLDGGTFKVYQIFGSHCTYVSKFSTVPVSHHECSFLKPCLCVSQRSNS
CHOP inh: blocks CHOP induction under ER stress | inhibition, % at 10 µM | actives 3.8% (n = 220,000) | CHO-K1 CHOP-promoter luciferase, tunicamycin-induced, 15-18 h;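 active = compounds that reduced the stress-induced luciferase reporter signal by more than about 70% of percent inhibition, limit read from the data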;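 note: 0% = tunicamycin plus vehicle and 100% = wells without tunicamycin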
NR3A LBD binder: NR3A (human) ligand-binding domain modulation; NR3A LBD differential scanning fluorimetry, Tm shift; 0% = protein alone, 100% = glycine-bound protein; Tm shift relative to glycine control, % at 25 µM; actives 2.5% (n = 340,000); AID 1259313;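 active = melting temperature shift of at least 10% of the positive control shift, at one fixed dose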
MPTP block: blocks calcium-induced mitochondrial swelling; isolated mouse mitochondria, Ca2+ swelling absorbance, 30 min; inhibition, % at 10 µM; actives 1.4% (n = 360,000); AID 602449;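 active = inhibition of 50% or more, scaled per plate between neutral and stimulator controls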;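 note: 0% = DMSO wells given calcium and 100% = 1 mM EGTA wells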
The depositor's hits bear a star; . = no result shown. Most compounds without a hit are left out; they make up all but 6.4% or so of the library.

SMILES | TbMetRS inhib | WT yeast gro inh | EBV gp42 inh | CHOP inh | NR3A LBD binder | MPTP block
CC(=O)c1ccc(OCCCN2CCCCC2)cc1 | 0 | -2 | -29 | -20 | 0 | 0
CCOC(=O)[C@]12CCC=C1N(Cc1ccco1)C(=O)[C@H](CC(=O)NCc1ccccc1)C2 | 1 | . | . | . | . | 0
CN1/C(=C\C(=O)COc2ccc3c(c2)OCO3)C(C)(C)c2ccccc21 | 0 | 53 | -42 | 85* | 3 | 4
Cc1ccc(S(=O)(=O)N2CCN(C(=O)CN3C(=O)c4ccccc4C3=O)CC2)c(C)c1 | 0 | . | . | . | 0 | -3
CC1CCCN(C(=O)c2ccc3c(c2NCCO)C(=O)c2ccccc2C3=O)C1 (stereo not given) | -1 | 56 | 3 | 40 | 5 | 4
Cc1cccc(C)c1NC(=O)C1(N(Cc2ccco2)C(=O)CC2NC(=O)NC2=O)CCCCC1 (stereo not given) | -1 | 11 | -15 | 77* | 1 | -1
CSc1nncc(/C(C)=N\Nc2ccccc2C)n1 | 1 | -20 | -6 | 11 | 1 | -5
c1ccc2c(c1)sc1nnnn12 | 0 | 66* | -18 | -9 | 1 | 0
COc1ccccc1OCCSc1nc2ccccc2c(=O)[nH]1 | -1 | 11 | 7 | -2 | . | 2
COc1ccc2cc3cc(C(=O)NCCc4ccc(OC)c(OC)c4)oc3nc2c1 | -1 | 15 | -8 | 10 | -12 | -2
CCCCc1ccc(NC(=S)NCc2ccccc2OC)cc1 | 0 | 65* | -8 | 67 | 0 | -1
COc1cccc(Nc2nc(-c3ccccc3)nc3ccccc23)c1 | -1 | . | . | . | 37* | 3
O=C(Cc1ncc(C(F)(F)F)cc1Cl)NCc1cccnc1 | -1 | . | . | . | 1 | -1
Cn1c(/C(C#N)=C(\O)COc2ccc3ccccc3c2)nc2ccccc21 | -1 | 10 | -13 | 93* | -2 | 3
COC(=O)c1sc(NC(=S)NNC(=O)c2c(Br)c(C)nn2C)c(C(=O)OC)c1C | -1 | . | . | . | 12* | 41
Cc1ccc(-c2nc(CS(=O)(=O)CC(=O)N3CCc4ccccc4C3)c(C)o2)cc1 | 0 | 28 | 1 | 72* | -2 | 1
O=C(Cc1ccsc1)N1CCN(S(=O)(=O)c2ccccc2F)CC1 | 0 | . | . | . | 2 | 0
COc1cc(S(=O)(=O)NC2CCCC2)c(OC)cc1Cl | 0 | -4 | -19 | 31 | -2 | 1
S=c1nc(-c2ccc(Br)cc2)oc2c1CCCC2 | 0 | 3 | 5 | -73 | -13 | 1
O=C(/C=C/c1ccc([N+](=O)[O-])cc1)Nc1cccc(C(=O)Nc2ccccc2C(=O)O)c1 | -1 | . | . | . | 17* | 1
CO/N=C/NC(=O)c1c(OC)ccnc1Oc1ccc(Cl)cc1 | 0 | -7 | -14 | -15 | 0 | 0
COc1ccc(Oc2ccc(NC(=O)c3ccccc3C)cc2)cc1 | -1 | -12 | 7 | 17 | 17* | 8
CCOc1ccc(NC(=S)NS(=O)(=O)c2cc(Br)ccc2OCC)cc1 | 0 | . | . | . | 1 | 4
COc1cc(OC)cc(C(=O)NC(=S)Nc2ccc(NC(=O)c3ccco3)cc2)c1 | -1 | -7 | 2 | -21 | 18* | 0
COC(=O)C1CCN(C(=O)N2CCOCC2)CC1 | 0 | 14 | -2 | 14 | -1 | 0
SMILES | TbMetRS inhib | WT yeast gro inh | EBV gp42 inh | CHOP inh | NR3A LBD binder | MPTP block
CCCCc1cc(=O)oc2c(CN(CC)CC)c(O)c(Cl)cc12 | 0 | 2 | -6 | 43 | 0 | 0
Cc1occc1C(=O)Nc1c(F)c(F)c(F)c(F)c1F | 0 | 8 | 5 | 18 | 4 | 2
COc1cccc(OCCn2ccnc2)c1 | 0 | 1 | -16 | 18 | -3 | -1
Cc1cc(C)cc(OCC(=O)Nc2ccc(F)cc2)c1 | 0 | 10 | -12 | -6 | -1 | 4
COc1ccc(NC(=O)c2sc3nc(C)nc(N4CCN(c5ccccn5)CC4)c3c2C)cc1Cl | -1 | . | . | . | -11 | 0
COc1cc(C)ccc1OCCOc1c(C)cc(Cl)cc1Cl | 0 | -12 | -7 | 42 | 10* | 1
COc1ccc2nc3oc(C(=O)Nc4ccc(OC)c(OC)c4)cc3cc2c1 | 0 | -4 | -16 | 39 | 17* | 3
CCCCN(C(=O)c1cccc2c(=O)c(C)c(-c3ccccc3)oc12)c1ccccc1 | 1 | 78* | -10 | -9 | -3 | 5
CSc1ccccc1NC(=S)N/N=C/c1cccn1Cc1cccc(C)c1 | 0 | 63* | -3 | -6 | -2 | -3
CCNC(=O)CN(c1ccc(Br)c(C)c1)S(C)(=O)=O | 0 | 2 | 8 | -6 | -2 | 1
O=C(NNC(=O)c1ccccc1OCc1ccccc1)c1ccccc1O | 1 | . | . | . | -6 | 1
CCC1CCCCN1c1cc(C)nc2cc(-c3cccc(C)c3)nn12 (stereo not given) | -1 | 89* | -18 | 87* | 2 | 1
Clc1cccc(COn2c(-c3ccc(Cl)cc3Cl)nc3ncccc32)c1 | 0 | 67* | 4 | 74* | -10 | -6
O=C1C(C2=NC(C(=O)O)C3C(=O)N(c4ccccc4)C(=O)C23)=C(O)c2ccccc21 (stereo not given) | -1 | 1 | -12 | -4 | 7 | -1
COc1ccc(Cc2noc(CN3CCCC(C(=O)c4cccs4)C3)n2)cc1OC (stereo not given) | -1 | -8 | -15 | 27 | -1 | 3
CSc1ccccc1-n1nnnc1SCC(=O)Nc1ccccc1C | 0 | 1 | -18 | 19 | 14* | -1
COc1ccc2c(c1)c1c(n2C)[C@@H]2CC=C(CO)[C@@H](C1)N2C | 1 | . | . | . | 2 | 0
O=C(C1CCCN(Cc2ccccc2)C1)N1CCCCC1 (stereo not given) | 0 | -20 | -7 | 12 | 3 | -1
Cc1cc(C)n(CC2CC(=O)N(c3ccc(F)c(Cl)c3)C2=O)n1 (stereo not given) | 0 | -9 | -2 | -15 | 2 | 0
O=C(Nc1nc(-c2cc3ccccc3oc2=O)cs1)c1ccc(Br)o1 | 0 | 24 | 10 | 46 | 29* | 2
Cc1cc(/C=N/Nc2ccc([N+](=O)[O-])cn2)c(C)n1-c1ccc(C(=O)O)cc1 | 0 | 6 | 61* | 3 | -3 | 2
CCOC(=O)c1cc2sccc2n1CC(=O)N1c2ccccc2CC1C (stereo not given) | 0 | 1 | 1 | 58 | 12* | 1
CS(=O)(=O)Nc1nc2n(n1)C(c1ccc(F)cc1)CC(c1ccccc1)N2 (stereo not given) | -1 | . | 6 | -10 | 0 | 2
Fc1ccc(-c2csc(NC(=S)Nc3ccccc3)n2)cc1 | 0 | . | . | . | 25* | 4
Cc1ccc(-n2nc3c4c(cccc4c2=O)-c2ccccc2-3)cc1 | -1 | -16 | -2 | 49 | 3 | 3

Screens as filed in PubChem BioAssay.
